bCat nuc transl: modulators of beta-catenin nuclear translocation. 190,000 tested, 0.3% active. HeLa beta-catenin nuclear translocation, immunofluorescence imaging. nuclear translocation activity, % at 5 µM. AID 1665;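 active = nuclear translocation activity above 50% at 5 µM, with a well cell count of 50 or more; inconclusive = wells under 50 cells across six images, flagged as toxic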;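 also: per-cell ratio of nuclear to cytoplasmic median beta-catenin stain intensity; plate controls were DMSO negative control for no effect and GSK-3 inhibitor IX positive control for full effect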
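Read-out: Nuclear/cytoplasmic beta-catenin signal ratio, % activation | Assay system: Human HeLa cell line | Times: 24 h compound exposure at 37°C, 5% CO2 | Signal: Fluorescence imaging of beta-catenin antibody stain plus DAPI | Dosing: 5 µM primary, 0.02–20 µM confirmation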
Dynein transport: dynein cargo transport inhibition; AID 1381; z-score, hits read low; 220,000 tested, 0.47% active; 3617.4 mouse cells, GR-EGFP nuclear translocation imaging; test concentration mostly 20 µM; stimulated with dexamethasone, 1 µM; hits give low values;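 active = plate z-score of nuclear minus cytoplasmic receptor signal below a set negative limit, without overly bright fluorescence or cell loss, cut at about -3.5 in these data, passing the limit was not always enough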;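 also: z-score of nuclear minus cytoplasmic ring GR-EGFP intensity difference per well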
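Also added: dexamethasone, 1.0 µM final. Medium: tet-free, stripped-serum medium. Detection: fixed, Hoechst-stained cells imaged at 10x for EGFP. Read-out: nuclear-to-cytoplasmic GR-EGFP distribution per well. Times: induction 48 h, compound 1 h, agonist 30 min.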
Insulin prom up: MIN6 insulin promoter up-regulation; MIN6 insulin promoter-GFP reporter, high-content imaging; hits give high values; z-score at 5 µM; 190,000 tested, 0.3% active; AID 1625;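 active = z-score above 3 at 5 µM with at least 500 cells counted in the well; inconclusive = wells under 500 cells, flagged as cytotoxic or low count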
MT stabilize HCS: stabilizes microtubules in HeLa cells | HeLa tubulin immunostaining HCS, 24 h; share of cells brighter than vehicle mean+2SD | % tubulin-high responders, % at 10 µM | 200,000 tested, 0.83% active | AID 2205;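 active = plate Z-score above 3 for both tubulin-high and condensed-nucleus cell shares, with cell loss under 80%, at 10 µM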;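 also: anti alpha tubulin signal scored within the nucleus-defined area of each cell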
Autophagy HCS: alters autophagy in cells | MEF GFP-LC3 puncta imaging; test concentration mostly 10 µM | calls only at 10 µM (by protocol) | 190,000 tested, 0.98% active;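 active = percentage of spot-positive cells more than 3 SD above its plate mean, without a fluorescence outlier flag or 80% toxicity; inconclusive = no clear call, values can overlap the other calls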;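 also: spot-positive cell cutoff set from DMSO-treated cells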
The depositor's hits bear a star; i = inactive; ? = inconclusive; · = no result given; + = active, no number. Most compounds without a hit are left out; they make up all but 2.3% or so of the library.

SMILES	bCat nuc transl	Dynein transport	Insulin prom up	MT stabilize HCS	Autophagy HCS
CCC(=O)n1nc(-c2ccc(Cl)cc2)nc1NCc1ccccc1	·	1.8	0.71	8	+
CN(NC(=O)c1cccc(Cl)c1)c1nc(-c2ccccc2)nnc1C(F)(F)F	0	-0.75	-0.12	40*	i
O=C(NCCCN1CCOCC1)c1cccc(S(=O)(=O)N2CCc3ccccc3C2)c1	-2	-0.46	0.82	63*	i
CCC(C)NC(=O)CSc1nnc(-c2c[nH]c3ccccc23)o1 (centres undefined)	0	-0.3	-1.2	4	i
C=CCOc1c(Cl)cc(C2NC(=O)NC(C)=C2C(=O)OC)cc1Cl (centres undefined)	0	0.54	0.16	23*	i
Cc1ccc(-n2c(C)nc3oc4ccccc4c(=O)c3c2=O)cc1	2	0.036	3.9*	2	i
O=C(c1ccccn1)N(c1ccccc1)C1(C(=O)NC2CCCCC2)CCCCC1	1	-0.011	0.44	2	i
COCc1cc(C)nc(Nc2ccccc2C)c1C#N	-3	0.88	3.3*	3	i
COc1ccc(-c2cn3cc(C(F)(F)F)cc(Cl)c3n2)cc1	6	-0.67	-0.38	16*	i
N#CC1=C(N)NC(SCc2ccccc2)=C(C#N)C12CCCCC2	58*	-0.13	-0.49	30*	i
CC(CCc1ccccc1)NC(=O)CSc1cccc[n+]1[O-] (centres undefined)	-3	0.72	0.29	3	i
COc1cc(-c2cc(C(=O)N3CCN(c4ccccn4)CC3)c3ccccc3n2)cc(OC)c1OC	·	1.1	·	4	i
N#CC1=C2SCC(O)(c3ccccc3)N2C(=O)CC1c1ccccc1F (centres undefined)	·	1.4	-0.02	47*	i
NC(C(=O)O)C(c1ccccc1)C(F)F (centres undefined)	0	1.7	0.57	·	·
N#Cc1cc2ccccc2nc1SCC(=O)Nc1ccc(S(=O)(=O)N2CCCC2)cc1	-8	-0.047	-0.34	3	i
CCOc1cc(-n2cnnn2)c(OCC)cc1NC(=O)c1cc2ccc(N(CC)CC)cc2oc1=O	·	-1.5	·	3	+
O=C(CS(=O)(=O)c1ccc2ccccc2c1)N1CCCCCC1	-1	-1.1	0.61	3	i
Cn1cc(/C=N/NC(=O)c2cccc([N+](=O)[O-])c2)c2ccccc21	·	0.3	-0.18	2	i
Cc1ccc(C(=O)CC2(O)C(=O)N(C)c3ccccc32)o1 (centres undefined)	·	0.28	1.9	7	+
O=C(N1CCN(c2ccccn2)CC1)C(Cl)(Cl)Cl	-1	-0.24	0.56	3	i
COc1ccccc1/C=C/C(=O)NCC(=O)n1nc(C)cc1C	0	0.33	0.24	·	·
O=C1NC(c2ccncc2)Nc2ccccc21 (centres undefined)	-1	-0.045	-0.11	2	i
Cc1cc(S(=O)(=O)N2CCN(C(=O)CCC(=O)N3CCOCC3)CC2)ccc1Br	-2	-0.79	-0.13	·	·
CC(C)N1CCN(Cc2ccoc2)CC1CCO (centres undefined)	-2	1.7	·	1	i
Cc1ccccc1S(=O)(=O)/N=C(/c1ccccc1)N1CCOCC1	-1	1.2	0.1	1	i
SMILES	bCat nuc transl	Dynein transport	Insulin prom up	MT stabilize HCS	Autophagy HCS
N#CC1=C(N)C(C#N)(C#N)[C@H](c2ccoc2)[C@H]2CN(Cc3ccccc3)CC=C12	5	-8	·	3	+
COc1ccc(NC(=O)c2cc([N+](=O)[O-])ccc2N2CCCC2)cc1	5	-0.087	-0.47	3	i
N#C/C(=C/c1ccc(-c2ccc(S(N)(=O)=O)cc2)o1)c1nc2ccccc2s1	9	-5.4	·	4	+
N#Cc1cc(-c2ccccc2)oc1NC(=O)c1ccccc1	-3	-1.4	0.34	44*	i
COc1ccc2cc3cc(C(=O)Nc4ccccc4N4CCN(C)CC4)oc3nc2c1	-1	-0.14	-2.9	43	+
COc1cccc(C2C=C(c3ccc(OC)cc3OC)Nc3nnnn32)c1 (centres undefined)	·	-0.27	·	30*	i
Cc1ccccc1C(=O)N1CCc2ccccc2C1	1	-1.3	4*	4	i
COCCNC(=O)c1ccc(Cn2c(=S)[nH]c3cc4c(cc3c2=O)OCO4)cc1	-3	0.58	-0.33	6	i
CCC(=O)NNC(=O)c1cc(COc2cc(Cl)cc(Cl)c2)on1	2	0.73	·	·	·
COc1ccc(OCCn2cc(/C(N)=N/O)c3ccccc32)cc1	4	-0.063	3.1*	2	i
COc1ccc(CNC(=O)C(C#N)c2nc3ccccc3nc2N2CCCC2)cc1 (centres undefined)	2	1.7	2.2	3	+
Cc1ccc(NC(=O)CSCC(=O)NCCc2ccccn2)c(C)c1	2	-0.33	-0.1	4	i
OCc1nc2ccccc2n1/N=C/c1cccs1	1	1.9	0.04	·	·
Cn1nc(C(=O)Nc2nc(-c3ccc(F)cc3)cs2)ccc1=O	2	1.3	0.19	·	·
COc1cccc2cc(C(=O)OCC(=O)NCc3ccc4c(c3)OCO4)c(=O)oc12	0	-0.8	-0.03	·	·
Nc1ccc(S(=O)(=O)N2CCCC2)cc1Cl	-1	0.23	-0.12	·	·
O=C(Nc1ccc(Cc2ccncc2)cc1)c1ccc(Br)o1	2	0.029	-0.13	3	+
C[C@H](N=C1NS(=O)(=O)c2ccccc21)C(=O)OCc1cc([N+](=O)[O-])cc2c1OCOC2	-2	0.29	-0.68	·	·
Cc1cc(C(C#N)c2ccccc2F)n2ncnc2n1 (centres undefined)	0	0.024	0.83	2	i
COC(=O)c1ccccc1N(C)S(=O)(=O)c1cc2c(cc1C)OCC(=O)N2	0	-0.23	0.77	3	i
COc1ccc(-n2c(Cc3cccn3C)nnc2SCC(=O)NCc2ccc(F)cc2)cc1	1	-0.7	0.85	3	i
CCOCCCNC(=O)/C(C#N)=C/c1cc(Br)c(O)c(Br)c1	50*	0.63	-0.09	·	·
Cc1cc(C)n(-c2nc3ccccc3c(=O)n2OCC(=O)N(C)C)n1	3	-0.28	0.62	2	i
CCOC(=O)c1cnn(-c2cc(C(C)(C)C)nc3c(-c4ccccc4)c(C)nn23)c1N	0	-0.22	-0.15	2	i
O=c1c(N2CCOCC2)c(N2CCOCC2)c1=O	1	-0.071	3*	·	·
COc1ccc(/C=N/Nc2ccc([N+](=O)[O-])cc2)cc1Cn1cc([N+](=O)[O-])cn1	51*	-0.067	0.23	9	i
Cc1ccc(C(=O)NNC(=O)/C=C\C(=O)O)cc1	0	-0.015	-0.54	·	·
Nc1nn(-c2ccccc2)c(N)c1N=Nc1ccccc1F	1	0.41	-0.08	26*	i
CC1CCC(C(C)C)C(OC(=O)C[n+]2cc(-c3ccc(Cl)cc3)n3c2CCCCC3)C1 (centres undefined)	-1	-1.8	-4.3	6	+

High-throughput results deposited in PubChem BioAssay by several laboratories.
